Bioassay records as filed in PubChem.
The list is not random: actives were taken first. Their share in the collection is about 2.1%.
MLL AF4-AF9 inh: inhibitors of AF4 peptide binding to AF9, primary screen, biochemical, AlphaScreen, biotin-AF4 peptide, FLAG-AF9, single point | Protein AF-9 (Homo sapiens), P42568 | inhibition, % at 10 µM | 350,000 tested, 0.47% active;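 active = every replicate reaching a set inhibition limit, whatever the replicate mean, cut at about 25% in these data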;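 note: 0% = plate neutral control median and 100% = total signal loss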
FGF22 binding: binders of human FGF22 protein, primary screen, FGF22 synaptogenesis inhibitor project, biophysical, thermal shift, single point | AID 651658, 2012 | 340,000 tested, 1.5% active | activity (Tm shift, normalised), % at 9.99 µM | recombinant FGF22 thermal shift, SYPRO orange fluorescence; percent of sucrose octasulfate shift, DMSO zero | Fibroblast growth factor 22 (Homo sapiens), Q9HCT0;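 active = mean Tm shift, scaled 0 neutral to 100 positive control, at about 1.3% or above, every replicate too, limit read from the data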
ERp5 inh: inhibitors of ERp5-driven insulin aggregation, primary screen, biochemical, turbidity, absorbance 650 nm, single point; Protein disulfide-isomerase A6 (Homo sapiens), Q15084; 90 min; inhibition, % at 9.99 µM; 350,000 tested, 0.05% active; AID 651711, 2012;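 active = mean replicate inhibition above about 25%, with every replicate also reaching it, limit read from the data, passing the limit was not always enough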
ARNT TACC3 PPI: disruptors of ARNT/TACC3 protein interaction, primary screen, biochemical, AlphaScreen, single concentration. inhibition, % at 9.99 µM. AlphaScreen His-ARNT PAS-B/GST-TACC3 binding, luminescence; TACC3 fragment carries E629A point mutation. Transforming acidic coiled-coil-containing protein 3 (Homo sapiens), Q9Y6A5. AID 623870, 2012. 390,000 tested, 0.66% active;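 active = mean inhibition of replicates at least 50% and at least half of replicates each reaching 50%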;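 note: 0% = complete ARNT plus TACC3 wells and 100% = ARNT alone without TACC3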
FN deposit inh: inhibitors of fibronectin matrix deposition, primary screen, AH1F cells, Alexa488-fibronectin fluorescence, plate reader; AH1F fibroblasts, overnight; inhibition, % at 12.6 µM; 350,000 tested, 0.086% active;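 active = mean inhibition across replicates of 30% or more, regardless of how many single replicates reach that level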;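 note: positive control wells lacked labelled fibronectin entirely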
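Assay system: AH1F fibroblast monolayer, labelled fibronectin deposition. Amount: 10000 cells per well. Also added: labelled fibronectin 24 nM. Compound: single-point pinned compound. Incubation: cell attachment 1 h, compound and FN exposure overnight. Detection: fluorescence after three HBSS washes, excitation 485 nm, emission 525 nm. Read-out: inhibition of fibronectin deposition signal.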
PDI inh: inhibitors of human PDI, primary screen, biochemical, turbidity, single point, plate reader | Protein disulfide-isomerase (Homo sapiens), P07237 | PDI insulin aggregation turbidity, A650, 90 min | inhibition, % at 10 µM | 350,000 tested, 0.052% active | AID 588391, 2011;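 active = mean inhibition across replicates of 30% or more, whatever share of single replicates reach that level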
Target sequence (P07237 whole entry, looked up): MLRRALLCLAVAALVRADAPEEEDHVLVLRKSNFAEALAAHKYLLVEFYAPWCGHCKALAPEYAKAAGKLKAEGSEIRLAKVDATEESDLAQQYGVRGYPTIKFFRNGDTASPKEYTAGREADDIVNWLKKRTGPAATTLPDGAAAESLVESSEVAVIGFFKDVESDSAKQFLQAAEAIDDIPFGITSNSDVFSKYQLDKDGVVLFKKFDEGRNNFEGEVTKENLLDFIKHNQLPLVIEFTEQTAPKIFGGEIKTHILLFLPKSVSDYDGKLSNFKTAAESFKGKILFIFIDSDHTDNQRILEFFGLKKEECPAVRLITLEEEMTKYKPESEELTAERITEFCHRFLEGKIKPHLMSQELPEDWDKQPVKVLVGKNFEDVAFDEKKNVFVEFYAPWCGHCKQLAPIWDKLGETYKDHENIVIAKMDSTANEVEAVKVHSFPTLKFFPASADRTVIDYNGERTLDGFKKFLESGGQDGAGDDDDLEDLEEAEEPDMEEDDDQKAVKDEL
Alpha interfer: AlphaScreen signal interference counter-screen, dose response, artefact control, biochemical, cherry-picked samples, luminescence; 530 tested, 45% active; AC50, µM (series often up to 12 µM), inactives show top-dose activity change, negative = inhibition; shares compounds with MLL AF4-AF9 inh; cut-off not given, nearly all actives have AC50 up to about 14 µM
* hit, by the source's call; ? = inconclusive; · = no result given; ! = not active in a repeat.

SMILES	MLL AF4-AF9 inh	FGF22 binding	ERp5 inh	ARNT TACC3 PPI	FN deposit inh	PDI inh	Alpha interfer
CCC(C)C(=O)Nc1nnc(SCC(=O)Nc2ccc(F)cc2)s1 (stereo not given)	-3	0	6	-4	·	0	·
CC1CN(C)C(C)c2c1oc1ccc(N)cc21 (stereo not given)	35*	0	6	·	2	1	-26%
CCOC(=O)C1CCN(C2=C(NS(=O)(=O)c3ccc(Cl)cc3)C(=O)c3ccccc3C2=O)CC1	30*	·	-2	30	5	4	1%
COc1ccc(N2CCN(CCCNC(=O)CCC(=O)N3CCOc4ccc(Cl)cc43)CC2)cc1	38*	0	1	11	12	7	12µM*
COc1cc(-c2cc3nc(NCCc4ccncc4)ccn3n2)cc(OC)c1OC	2	0	-2	·	-20	16	·
C[C@@H]1CN([C@@H](C)CO)C(=O)c2cc(C3=CCCC3)cnc2O[C@H]1CN(C)C(=O)Nc1ccccc1	5	0	3	·	·	·	·
CN(/N=C/c1cc([N+](=O)[O-])ccc1O)c1ccccc1	-3	0	4	-4	6	16	·
O=C(C[C@H]1CC[C@H](NS(=O)(=O)c2ccc(F)cc2)[C@H](CO)O1)NCc1ccccc1F	-3	·	0	·	11	·	·
Cc1nn(C)cc1S(=O)(=O)Nc1ccccc1Br	-1	0	3	-3	3	-4	·
NC1=NC[C@H](Cc2ccc(O)cc2)N1CCc1cccc2ccccc12	32*	0	0	·	3	24	-29%
CO[C@H](CN(C)C(=O)Nc1ccc(F)cc1)[C@@H](C)CN(Cc1ccccc1Cl)[C@H](C)CO	1	0	1	3	-19	·	·
Cc1cccc(C)c1N=Nc1c(C)cc(O)cc1C	35*	-1	5	21	14	-4	10µM*
Nc1ccc(O)c2c1C(=O)c1ccccc1C2=O	38*	0	-8	42	·	·	-31%
Cc1ccc(C(=O)N2CCN(S(C)(=O)=O)C2)cc1	·	·	·	-3	·	1	·
Cc1cc(C)n2nc(C)c(-c3ccccc3)c2n1	-6	0	1	-8	-5	-4	·
CCOC(=O)C1CCCN(C2=C(NS(=O)(=O)c3ccc(Br)cc3)C(=O)c3ccccc3C2=O)C1 (stereo not given)	52*	0	2	44	12	3	-20%
CN1\C(=C/C=C/C=C/C=[N+](C)C)C(C)(C)c2ccccc21	41*	0	-1	-2	-9	-2	9.8µM*
COc1cccc(OCC(O)CN2CCC(CN3C(=O)c4cccc5cccc(c45)C3=O)CC2)c1 (stereo not given)	34*	0	-3	17	2	3	-10%
CCC(=O)N1C[C@H](O)COC[C@H]2O[C@H](CC(=O)NCc3cc(F)cc(F)c3)CC[C@@H]21	-13	0	-5	-7	-8	·	·
COc1ccccc1S(=O)(=O)Nc1ccc2c(c1)C(=O)N(C)C[C@@H](OC)[C@H](C)CN[C@@H](C)CO2	-3	0	0	-4	20	·	·
CCC(=O)N1C[C@H](O)COC[C@H]2O[C@@H](CC(=O)NC)CC[C@@H]21	-5	0	-2	-3	·	·	·
Cc1[nH]nc(N2CCCCC2)c1[N+](=O)[O-]	·	·	·	2	-1	-1	·
COc1ccc(S(=O)(=O)/N=C2\C=C(Nc3ccc(O)cc3)C(=O)c3ccccc32)cc1	41*	0	4	41	36*	-2	2.7µM*
CC(=O)c1ccc(OCC(O)CN2CCN(Cc3ccc4c(c3)OCO4)CC2)cc1 (stereo not given)	-2	0	-1	-9	1	-4	·
CN1[C@@H]2c3ccc(C4=CCCCC4)c(=O)n3C[C@H]1[C@H](CO)[C@H]2C(=O)NCc1cc(F)cc(F)c1	1	0	1	3	·	·	·
SMILES	MLL AF4-AF9 inh	FGF22 binding	ERp5 inh	ARNT TACC3 PPI	FN deposit inh	PDI inh	Alpha interfer
CC1CCN(C2=C(NS(=O)(=O)c3ccc(Br)cc3)C(=O)c3ccccc3C2=O)CC1	50*	0	6	35	5	4	-36%
Cc1ncc(CO)c(/C=N/NC(=S)Nc2ccc(Cl)c(Cl)c2)c1O	30*	1.5*	1	·	2	2	13µM*
CCN(CC)c1ccc(C(=C2C=CC(=[N+](CC)CC)C=C2)c2ccc(S(=O)(=O)O)cc2S(=O)(=O)[O-])cc1	60*	0	1	37	0	-87	7.9µM*
CCOc1ccc(NCc2cccn2-c2nnc(N3CCC(C(=O)NCCCN4CCCCC4CC)CC3)s2)cc1 (stereo not given)	38*	0	-9	15	-2	-3	11µM*
Fc1ccc(C(c2ccc(F)cc2)N2CCN(C/C=C/c3ccccc3)CC2)cc1	34*!	0	0	2	-1	5	11%
CC(=NNC(=S)N1CC2CCC(CC2)C1)c1ccccn1	-2	0	-2	·	-6	-8	·
CCn1c(C)c(C(C)=O)c(N2CCN(c3ccc(OC)cc3)CC2)nc1=S	32*	-1	10	·	·	8	-24%
CCOC(=O)CCCCC(=O)c1[nH]c(=O)[nH]c1CSc1nc(-c2ccccc2)c(C#N)c(=O)[nH]1	?	0	-1	9	·	5	·
Cc1ccc(CNC(=O)CSc2ccc(-c3ccccn3)nn2)cc1	0	0	-11	38	-5	-7	·
O=C1c2c(O)ccc(O)c2C(=O)c2c(NCCNCCO)ccc(NCCNCCO)c21	97*	-1	-6	65*	0	-11	0.35µM*
C[C@@H]1CN([C@H](C)CO)C(=O)c2ccccc2-c2ccccc2CO[C@H]1CN(C)S(=O)(=O)c1cccs1	4	0	2	17	4	·	·
